Source: ChEMBL document CHEMBL4842360, “Discovery of a Bicyclic Peptidyl Pan-Ras Inhibitor” (J Med Chem, 2021)
The source made the active and inactive calls. The rule behind the calls is not given here. Numbered stars: 1 amine (or outer) side, 2 acyl side, 3 side chain; on linkers, the order of the positions; unused ones are H or OH. Bridge positions count the residues as written; N and C are the ends. Square brackets hold non-standard residues; d marks the D form. Peptide text beside a SMILES is read from it. Trimesoyl = O=C(c1cc(C(=O)[*:2])cc(C(=O)[*:3])c1)[*:1]; d2Nal = N[C@H](Cc1ccc2ccccc2c1)C(=O)O; Phg = N[C@H](C(=O)O)c1ccccc1; Orn = NCCC[C@H](N)C(=O)O; Dap = NC[C@H](N)C(=O)O

Assays:
Homo sapiens = organism: Homo sapiens; experiment: Binding affinity to glutathione-S-transferase (unknown origin)
How it was run: (§1)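 Fluorescein-labeled peptide (100 nM) incubated 1 h at RT with varying concentrations of control protein (BSA, GST-RBD, PNP, PTP1B or MDM2). KD derived from fluorescence polarization titration curves.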

[1] = molecular target: T1, Purine nucleoside phosphorylase (Homo sapiens) (UniProt P00491); experiment: Binding affinity to purine nucleoside phosphorylase (unknown origin); how it was run: as §1
T1 sequence (whole entry): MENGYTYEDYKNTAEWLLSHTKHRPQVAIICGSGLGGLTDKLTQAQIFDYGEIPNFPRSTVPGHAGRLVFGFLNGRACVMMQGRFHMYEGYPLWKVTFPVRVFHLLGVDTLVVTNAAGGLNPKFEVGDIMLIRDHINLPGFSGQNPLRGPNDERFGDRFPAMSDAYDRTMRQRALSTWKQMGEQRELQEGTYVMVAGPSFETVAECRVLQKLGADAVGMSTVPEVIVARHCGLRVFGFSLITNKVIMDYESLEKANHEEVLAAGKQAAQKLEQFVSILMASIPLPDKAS

[2] = molecular target: T2, Tyrosine-protein phosphatase non-receptor type 1 (Homo sapiens) (UniProt P18031); experiment: Binding affinity to PTP1B (unknown origin); how it was run: as §1
T2 sequence (whole entry): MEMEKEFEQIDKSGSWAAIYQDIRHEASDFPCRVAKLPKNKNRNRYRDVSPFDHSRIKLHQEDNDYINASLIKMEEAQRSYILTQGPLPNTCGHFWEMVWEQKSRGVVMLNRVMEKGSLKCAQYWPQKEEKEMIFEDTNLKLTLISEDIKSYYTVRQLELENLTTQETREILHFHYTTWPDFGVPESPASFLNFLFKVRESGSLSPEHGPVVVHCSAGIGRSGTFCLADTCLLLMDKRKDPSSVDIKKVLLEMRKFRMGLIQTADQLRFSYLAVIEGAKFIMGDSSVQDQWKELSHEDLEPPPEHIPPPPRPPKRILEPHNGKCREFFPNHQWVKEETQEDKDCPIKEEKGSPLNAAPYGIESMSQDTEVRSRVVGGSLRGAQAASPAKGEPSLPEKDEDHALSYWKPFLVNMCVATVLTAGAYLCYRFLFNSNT

[3] = molecular target: E3 ubiquitin-protein ligase Mdm2 (Homo sapiens) (UniProt Q00987); experiment: Binding affinity to MDM2 (unknown origin); how it was run: as §1
[4] = Drug localization in human HeLa cells assessed as mean fluorescence intensity at 5 uM incubated for 2 hrs in presence of 1% FBS by flow cytometry relative to CPP12; type: ADME, cell-based
How it was run: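 HeLa cells treated with 5 μM fluorescein-labeled peptide and analysed by flow cytometry. Mean fluorescence intensity expressed relative to FITC-labeled CPP12 (100%).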

[5] = Drug distribution in human NCI-H358 cells assessed as diffuse fluorescence throughout the entire cell volume at 5 uM incubated for 2 hrs by live-cell confocal microscopy; type: ADME, cell-based; conditions: nci-h358, 2 h
How it was run: (§2)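 HeLa, H358 or A549 cells treated with 5 μM fluorescein-labeled peptide for 2 h, then imaged by live-cell confocal microscopy for intracellular fluorescence pattern.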

[6] = Drug distribution in human NCI-H358 cells assessed as fluorescent puncta in cytoplasmic region at 5 uM incubated for 2 hrs by live-cell confocal microscopy; type: ADME, cell-based; conditions: nci-h358, 2 h; how it was run: as §2
[7] = Drug distribution in human NCI-H358 cells assessed as accumulation in plasma membrane at 5 uM incubated for 2 hrs by live-cell confocal microscopy; type: ADME, cell membranes; conditions: nci-h358, 2 h; how it was run: as §2
[8] = Drug distribution in human A549 cells assessed as accumulation in plasma membrane at 5 uM incubated for 2 hrs by live-cell confocal microscopy; type: ADME, cell membranes; conditions: a549, 2 h; how it was run: as §2
A549 [9] = experiment: Antiproliferative activity against human A549 cells harboring KRAS G12S mutant incubated for 96 hrs by CellTiter-Glo2 assay; type: functional, cell-based; conditions: A549, 96 h
How it was run: (§3)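 Cells plated at 5,000/well, grown overnight, then exposed to serially diluted peptide (0–40 μM) in medium with 10% FBS for 96 h at 37 °C, 5% CO2. Viability read by CellTiter-Glo 2.0 luminescence after 15 min at RT.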

[10] = Antiproliferative activity against human NCI-H1915 cells harboring HRas Q61L mutant incubated for 96 hrs by CellTiter-Glo2 assay; type: functional, cell-based; conditions: NCI-H1915, Lung; how it was run: as §3
NCI-H358 [11] = experiment: Induction of apoptosis in human NCI-H358 cells assessed as live cells at 1 uM incubated for 24 hrs by Alexa Fluor 488 annexin V/propidium iodide staining based assay (reference value: 87%); type: functional
NCI-H358 [12] = experiment: Induction of apoptosis in human NCI-H358 cells assessed as early apoptotic cells at 1 uM incubated for 24 hrs by Alexa Fluor 488 annexin V/propidium iodide staining based assay (reference value: 3.05%); type: functional
NCI-H358 [13] = experiment: Induction of apoptosis in human NCI-H358 cells assessed as live cells at 5 uM incubated for 24 hrs by Alexa Fluor 488 annexin V/propidium iodide staining based assay (reference value: 87%); type: functional
NCI-H358 [14] = experiment: Induction of apoptosis in human NCI-H358 cells assessed as live cells at 10 uM incubated for 24 hrs by Alexa Fluor 488 annexin V/propidium iodide staining based assay (reference value: 87%); type: functional
NCI-H358 [15] = experiment: Induction of apoptosis in human NCI-H358 cells assessed as early apoptotic cells at 10 uM incubated for 24 hrs by Alexa Fluor 488 annexin V/propidium iodide staining based assay (reference value: 3.05%); type: functional
A549 [16] = experiment: Antitumor activity against human A549 cells xenografted in mouse assessed as average tumor volume at 5 mg/kg, iv administered for 9 days measured every other day (reference value: 100 mm3); type: functional; conditions: time 9 day
How it was run: (§4)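 Nude mice given ~1.5 million A549 cells subcutaneously. Once tumors reached ~40 mm3, groups of n = 6 received peptide at 1 or 5 mg/kg/day or PBS vehicle by tail-vein injection for 9 days. Tumor volume was tracked, and tumors were weighed at harvest.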

A549 [17] = experiment: Antitumor activity against human A549 cells xenografted in mouse assessed as reduction in tumor growth at 5 mg/kg, iv administered for 9 days measured every other day; type: functional; set-up: scale not given: the % may be the effect or the level left; conditions: time 9 day; how it was run: as §4
[18] = Toxicity in mouse xenografted with human A549 cells assessed as effect on body weight at 1 to 5 mg/kg, iv administered for 9 days; type: organism-based; conditions: in vivo, 216 h, dose 1-5 mg/kg, time 9 day
How it was run: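 About 1.5 million A549 cells given subcutaneously to nude mice. Dosing began once tumors reached ~40 mm3, with n = 6 per group. Mice received 1 or 5 mg/kg per day or vehicle (PBS) by tail-vein injection for 9 days. Body weight was monitored alongside tumor volume and weight at harvest.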

NCI-H358 [19] = experiment: Antitumor activity against human NCI-H358 cells xenografted in mouse assessed as suppression of tumor growth at 5 mg/kg, iv administered for 9 days measured every other day; type: functional, organism-based; conditions: time 9.0 day
How it was run: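 H358 xenograft in mice; peptide given daily at 5 mg/kg i.v. for 9 days, with tumor growth followed over that period.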

A549 [20] = experiment: Antitumor activity against human A549 cells xenografted in mouse assessed as reduction in ERK phosphorylation at 1 to 5 mg/kg, iv administered for 9 days measured every other day by immunohistochemical staining method; type: functional, organism-based; conditions: dose 1-5 mg/kg, time 9.0 day
DLD-1 = experiment: Antiproliferative activity against human DLD-1 cells harboring KRAS G13D mutant incubated for 96 hrs by CellTiter-Glo2 assay; type: functional, cell-based; conditions: DLD-1, 96 h; how it was run: as §3

Sequence of E3 ubiquitin-protein ligase Mdm2 (Homo sapiens) (Q00987 whole entry, looked up): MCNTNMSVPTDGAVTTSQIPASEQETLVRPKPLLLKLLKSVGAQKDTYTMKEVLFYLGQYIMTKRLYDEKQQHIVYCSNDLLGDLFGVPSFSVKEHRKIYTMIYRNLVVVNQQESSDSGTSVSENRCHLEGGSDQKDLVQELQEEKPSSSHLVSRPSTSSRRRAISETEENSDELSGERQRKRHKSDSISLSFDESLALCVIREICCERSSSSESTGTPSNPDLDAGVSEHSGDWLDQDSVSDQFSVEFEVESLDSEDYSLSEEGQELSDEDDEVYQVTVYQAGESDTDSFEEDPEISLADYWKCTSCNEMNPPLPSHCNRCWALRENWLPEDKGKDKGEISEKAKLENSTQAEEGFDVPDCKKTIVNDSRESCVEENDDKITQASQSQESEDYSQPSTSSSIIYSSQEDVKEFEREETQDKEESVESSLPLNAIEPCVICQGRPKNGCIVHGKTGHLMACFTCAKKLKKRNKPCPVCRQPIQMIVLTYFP

C[C@@H](NC(=O)[C@H](Cc1ccccc1)NC(=O)[C@@H](CCCNC(=N)N)NC(=O)[C@H](CCCN)NC(=O)[C@@H]1CNC(=O)c2cc3cc(c2)C(=O)N[C@H](Cc2ccc4ccccc4c2)C(=O)N[C@@H](CO)C(=O)N[C@@H](CC(N)=O)C(=O)N[C@H](Cc2ccc4ccccc4c2)C(=O)N[C@@H](c2ccccc2)C(=O)N[C@@H](CCCCNC3=O)C(=O)N[C@H](Cc2ccccc2)C(=O)N[C@@H](CCC(N)=O)C(=O)N[C@H](CCCNC(=N)N)C(=O)N[C@@H](CCCNC(=N)N)C(=O)N1)C(N)=O ([d2Nal]SN[d2Nal][Phg]K[dF]Q[dR]R[Dap][Orn][dR]F[dA]-NH2; linker N-6-11 via Trimesoyl)
Activity (Homo sapiens): inactive | Activity [1]: inactive | Activity [2]: inactive | Activity [3]: inactive | Drug uptake [4]: 226% | Drug uptake [5]: Active | Drug uptake [6]: Active | Drug uptake [7]: Active | Drug uptake [8]: Active | EC50 (A549 [9]): 0.5 µM | EC50 [10]: 6.8 µM | Activity (NCI-H358 [11]): 87.7% | Activity (NCI-H358 [12]): 3.13% | Activity (NCI-H358 [13]): 55.1% | Activity (NCI-H358 [14]): 15.4% | Activity (NCI-H358 [15]): 4.11% | Activity (A549 [16]): 35 mm3 | Activity (A549 [17]): 100% | Activity [18]: Non-Toxic | Activity (NCI-H358 [19]): Active | Activity (A549 [20]): Active | EC50 (DLD-1): 4.9 µM
